Experimental data taken from ChEMBL document CHEMBL1148584, “Effect of polyamine homologation on the transport and biological properties of heterocyclic amidines” (J Med Chem, 2006).

What was measured:
[1] = tested on: CHO; assay: Inhibition of cell growth in CHO cells in the presence of DFMO; assay type: functional, cell-based; conditions: Cricetulus griseus
Method in brief: (§1)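 L1210 cells seeded at 5 × 10⁴ cells/mL with conjugate added at seeding; CHO/CHO-MG plated at 2 × 10³ cells/mL with conjugate added after overnight (24 h). 5 mM DFMO added together with conjugate; medium contains 2 mM aminoguanidine. After 48 h, growth read by MTT formazan absorbance at 540 nm. IC50 is 50% growth inhibition; mean of three determinations.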

[2] = tested on: L1210; assay: Intracellular level of spermine in L1210 cells in the absence of DFMO at 20 uM; assay type: functional, cell-based; conditions: Mus musculus
Method in brief: (§2)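 L1210 cells in RPMI 1640/10% FCS with 2 mM aminoguanidine, seeded at 4 × 10⁴ cells/mL. Conjugate, with or without 5 mM DFMO, added at seeding; cells cultured 48 h, washed in cold NaCl, and extracted with 0.2 N HClO₄. Conjugate and free putrescine, spermidine and spermine quantified by ion-pair HPLC (UV 254 nm, fluorescence ex 345/em 455 nm); normalised to protein. Student's t-test, p<0.05.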

[3] = tested on: L1210; assay: Intracellular level of spermine in L1210 cells in the presence of DFMO at 20 uM; assay type: functional, cell-based; conditions: Mus musculus; method in brief: as §2
[4] = tested on: L1210; assay: Intracellular level of conjugate in L1210 cells in the absence of DFMO at 20 uM; assay type: functional, cell-based; conditions: Mus musculus; method in brief: as §2
[5] = tested on: L1210; assay: Intracellular level of polyamine in L1210 cells in the presence of DFMO at 20 uM; assay type: functional, cell-based; conditions: Mus musculus; method in brief: as §2
[6] = tested on: L1210; assay: Inhibition of cell growth in L1210 cells in the presence of DFMO; assay type: functional, cell-based; conditions: Mus musculus; method in brief: as §1
[7] = Selectivity for uptake in CHO cell line over CHO-MG cell line at 25 uM; assay type: functional, Cricetulus griseus
Method in brief: (§3)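 Ratio of intracellular conjugate level in CHO over CHO-MG cells. Both lines were exposed to conjugate 24 h after seeding at 2 × 10⁵ cells/mL, for 24 h with 2 mM aminoguanidine in the medium. Levels were measured by ion-pair HPLC of perchloric extracts and normalised to protein (nmol/mg).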

[8] = target: Phosphodiesterase 1 (Bos taurus, UniProt Q01061+P14100); assay: Inhibition of bovine calmodulin-activated cAMP dependent phosphodiesterase; assay type: protein assay
Method in brief: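 Crude bovine heart PDE preparation containing calmodulin and Ca²⁺ (0.2 milliunit). Incubated 20 min at 37 °C with 0.1 mM [8-³H]cAMP and graded drug concentrations in 30 mM Tris-HCl, 3 mM MgSO₄, 0.6 mM AMP. Stopped with ZnSO₄; Ba(OH)₂ precipitated AMP with BaSO₄; supernatant radioactivity counted. IC50 is the concentration giving 50% inhibition.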

[9] = tested on: CHO-MG; assay: Inhibition of cell growth in CHO-MG cells in the presence of DFMO; assay type: functional, cell-based; conditions: Cricetulus griseus; method in brief: as §1
[10] = tested on: CHO; assay: Cellular uptake in CHO cells at 25 uM; assay type: ADME, cell-based, Cricetulus griseus; conditions: chinese hamster
Method in brief: (§4)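 CHO (RPMI 1640, 10% FCS, 2 mM aminoguanidine) and CHO-MG (plus L-proline) cells seeded at 2 × 10⁵ cells/mL. Conjugate added 24 h after seeding and cells harvested 24 h later, then washed in cold 0.14 M NaCl and sonicated in 0.2 N HClO₄. Supernatant analysed by ion-pair reversed-phase HPLC (n-octanesulfonate), expressed as nmol/mg protein; mean ± SD of three determinations.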

[11] = tested on: CHO-MG; assay: Cellular uptake in CHO-MG cells at 25 uM; assay type: ADME, cell-based, Cricetulus griseus; conditions: chinese hamster; method in brief: as §4
[12] = tested on: L1210; assay: Intracellular level of putrescine in L1210 cells in the absence of DFMO at 20 uM; assay type: functional, cell-based; conditions: Mus musculus; method in brief: as §2
[13] = tested on: L1210; assay: Intracellular level of putrescine in L1210 cells in the presence of DFMO at 20 uM; assay type: functional, cell-based; conditions: Mus musculus; method in brief: as §2
[14] = tested on: L1210; assay: Intracellular level of spermidine in L1210 cells in the absence of DFMO at 20 uM; assay type: functional, cell-based; conditions: Mus musculus; method in brief: as §2
[15] = tested on: L1210; assay: Intracellular level of spermidine in L1210 cells in the presence of DFMO at 20 uM; assay type: functional, cell-based; conditions: Mus musculus; method in brief: as §2
[16] = tested on: L1210; assay: Intracellular level of conjugate in L1210 cells in the presence of DFMO at 10 uM; assay type: functional, cell-based; conditions: Mus musculus; method in brief: as §2
[17] = tested on: CHO; assay: Cellular uptake in CHO cells at 10 uM; assay type: ADME, cell-based, Cricetulus griseus; conditions: chinese hamster; method in brief: as §4
[18] = tested on: CHO-MG; assay: Cellular uptake in CHO-MG cells at 10 uM; assay type: ADME, cell-based, Cricetulus griseus; conditions: chinese hamster; method in brief: as §4
[19] = tested on: CHO-MG; assay: Selectivity for uptake in CHO cell line over CHO-MG cell line at 10 uM; assay type: functional, cell-based; conditions: Cricetulus griseus; method in brief: as §3
[20] = tested on: L1210; assay: Intracellular level of spermine in L1210 cells in the absence of DFMO at 10 uM; assay type: functional, cell-based; conditions: Mus musculus; method in brief: as §2
[21] = tested on: L1210; assay: Intracellular level of conjugate in L1210 cells in the absence of DFMO at 10 uM; assay type: functional, cell-based; conditions: Mus musculus; method in brief: as §2
[22] = tested on: L1210; assay: Intracellular level of spermine in L1210 cells in the presence of DFMO at 10 uM; assay type: functional, cell-based; conditions: Mus musculus; method in brief: as §2
[23] = tested on: L1210; assay: Intracellular level of spermidine in L1210 cells in the absence of DFMO at 10 uM; assay type: functional, cell-based; conditions: Mus musculus; method in brief: as §2
[24] = tested on: L1210; assay: Intracellular level of spermidine in L1210 cells in the presence of DFMO at 10 uM; assay type: functional, cell-based; conditions: Mus musculus; method in brief: as §2
[25] = tested on: CHO; assay: Cellular uptake in CHO cells at 50 uM; assay type: ADME, cell-based, Cricetulus griseus; conditions: chinese hamster; method in brief: as §4
[26] = tested on: CHO-MG; assay: Cellular uptake in CHO-MG cells at 50 uM; assay type: ADME, cell-based, Cricetulus griseus; conditions: chinese hamster; method in brief: as §4
[27] = Selectivity for uptake CHO cell line over CHO-MG cell line at 50 uM; assay type: functional, Cricetulus griseus; method in brief: as §3
[28] = tested on: L1210; assay: Intracellular level of putrescine in L1210 cells in the absence of DFMO at 10 uM; assay type: functional, cell-based; conditions: Mus musculus; method in brief: as §2
[29] = tested on: L1210; assay: Intracellular level of putrescine in L1210 cells in the presence of DFMO at 10 uM; assay type: functional, cell-based; conditions: Mus musculus; method in brief: as §2
[30] = tested on: L1210; assay: Intracellular level of conjugate in L1210 cells in the presence of DFMO at 25 uM; assay type: functional, cell-based; conditions: Mus musculus; method in brief: as §2
[31] = tested on: L1210; assay: Intracellular level of putrescine in L1210 cells in the absence of DFMO at 25 uM; assay type: functional, cell-based; conditions: Mus musculus; method in brief: as §2
[32] = tested on: L1210; assay: Intracellular level of spermidine in L1210 cells in the presence of DFMO at 25 uM; assay type: functional, cell-based; conditions: Mus musculus; method in brief: as §2
[33] = tested on: L1210; assay: Intracellular level of spermine in L1210 cells in the absence of DFMO at 25 uM; assay type: functional, cell-based; conditions: Mus musculus; method in brief: as §2
[34] = tested on: L1210; assay: Intracellular level of spermine in L1210 cells in the presence of DFMO at 25 uM; assay type: functional, cell-based; conditions: Mus musculus; method in brief: as §2
[35] = tested on: L1210; assay: Intracellular level of putrescine in L1210 cells in the presence of DFMO at 25 uM; assay type: functional, cell-based; conditions: Mus musculus; method in brief: as §2
[36] = tested on: L1210; assay: Intracellular level of spermidine in L1210 cells in the absence of DFMO at 25 uM; assay type: functional, cell-based; conditions: Mus musculus; method in brief: as §2
[37] = tested on: L1210; assay: Intracellular level of conjugate in L1210 cells in the absence of DFMO at 25 uM; assay type: functional, cell-based; conditions: Mus musculus; method in brief: as §2

| IC50 [6] [µM] | IC50 [8] [µM] | Drug uptake [10] [nmol/mg] | Drug uptake [11] [nmol/mg] | SMILES | IC50 [1] [µM] | Selectivity ratio [7] | IC50 [9] [µM] | Drug uptake [16] [nmol/mg] | Drug uptake [20] [nmol/mg] | Drug uptake [21] [nmol/mg] | Drug uptake [22] [nmol/mg] | Drug uptake [23] [nmol/mg] | Drug uptake [24] [nmol/mg] | other results |
| --- | --- | --- | --- | --- | --- | --- | --- | --- | --- | --- | --- | --- | --- | --- |
| 54 | 116 | 3.6 | 3.3 | CC1C[C@]2(C)C(NCCCCN)=Nc3ccccc3[C@@H]2N(C)c2ccccc21 (some centres undefined) | 45 | 1.1 | 24 | – | – | – | – | – | – | Drug uptake [2]: 6.3 nmol/mg; Drug uptake [3]: 9 nmol/mg; Drug uptake [4]: 13 nmol/mg; Drug uptake [5]: 8.2 nmol/mg; Drug uptake [12]: 0.85 nmol/mg; Drug uptake [13]: 0.7 nmol/mg; Drug uptake [14]: 11 nmol/mg; Drug uptake [15]: 0.87 nmol/mg |
| > 100 | > 500 | 15.4 | 2.2 | NCCCCNCCCNC1=Nc2ccccc2CC1 | – | 7 | – | 8.2 | 7.1 | 4.3 | 12.1 | 14.5 | 3.2 | Drug uptake [17]: 11 nmol/mg; Drug uptake [18]: 1.6 nmol/mg; Ratio [19]: 6.9 |
| 56 | 70 | 8.1 | 7.2 | CNc1cccc2c1[C@H](C)C[C@]1(C)C(NCCCCN)=Nc3ccccc3[C@H]21 | 57 | 1.1 | 30 | – | – | – | – | – | – | Drug uptake [2]: 8.9 nmol/mg; Drug uptake [3]: 10 nmol/mg; Drug uptake [4]: 23 nmol/mg; Drug uptake [5]: 8.2 nmol/mg; Drug uptake [12]: 1.6 nmol/mg; Drug uptake [13]: 1 nmol/mg; Drug uptake [14]: 14 nmol/mg; Drug uptake [15]: 2.1 nmol/mg |
| 2.3 | 8 | – | – | CN(c1ccccc1)C1c2ccccc2N=C(NCCCNCCCCNCCCN)C1(C)C (centres undefined) | – | – | – | 2.6 | 9.5 | 1.8 | 7.6 | 16 | 0.6 | Drug uptake [25]: 3.3 nmol/mg; Drug uptake [26]: 3.2 nmol/mg; Selectivity ratio [27]: 1; Drug uptake [28]: 0.41 nmol/mg; Drug uptake [29]: 0.02 nmol/mg |
| – | > 500 | – | – | CC1C[C@]2(C)C(NCCCO)=Nc3ccccc3[C@@H]2N(C)c2ccccc21 (some centres undefined) | – | – | – | – | – | – | – | – | – | – |
| – | > 500 | – | – | NCCCCN [PUTRESCINE] | – | – | > 100 | – | – | – | – | – | – | – |
| 2.4 | 10 | 2.2 | 2.1 | CNc1cccc2c1[C@H](C)C[C@]1(C)C(NCCCNCCCCNCCCN)=Nc3ccccc3[C@H]21 | 11 | 1 | 23 | 2.1 | 8.2 | 0.95 | 7.3 | 16 | 0.51 | Drug uptake [28]: 1.4 nmol/mg; Drug uptake [29]: 0.04 nmol/mg |
| – | 22 | – | – | CNc1cccc2c1[C@H](C)C[C@]1(C)C(NCCCNCCCCN)=Nc3ccccc3[C@H]21 | – | – | > 100 | – | – | – | – | – | – | Drug uptake [30]: 1.3 nmol/mg; Drug uptake [25]: 1.3 nmol/mg; Drug uptake [26]: 1.2 nmol/mg; Selectivity ratio [27]: 1; Drug uptake [31]: 1 nmol/mg; Drug uptake [32]: 1.5 nmol/mg; Drug uptake [33]: 11 nmol/mg; Drug uptake [34]: 8.9 nmol/mg; Drug uptake [35]: 0.02 nmol/mg; Drug uptake [36]: 24 nmol/mg; Drug uptake [37]: 1.2 nmol/mg |
| – | > 500 | – | – | OCCCNC1=Nc2ccccc2CC1 | – | – | – | – | – | – | – | – | – | – |
